Series [1] deals with CYP2C9 (Homo sapiens, UniProt P11712). The experiment in a line: Inhibition of CYP2C9 (unknown origin) at 10 uM relative to control. It counts as ADME. Summed up:
(§1)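 CYP isoenzyme inhibition is measured at 10 μM compound. Result is given as % inhibition.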

Series [2] deals with CYP2D6 (Homo sapiens, UniProt P10635). The experiment in a line: Inhibition of CYP2D6 (unknown origin) at 10 uM relative to control. It counts as ADME. The method, boiled down: as §1
In series [3] the target is T1, 5-hydroxytryptamine receptor 3A (Cavia porcellus) (UniProt O70212).
T1 sequence (whole entry): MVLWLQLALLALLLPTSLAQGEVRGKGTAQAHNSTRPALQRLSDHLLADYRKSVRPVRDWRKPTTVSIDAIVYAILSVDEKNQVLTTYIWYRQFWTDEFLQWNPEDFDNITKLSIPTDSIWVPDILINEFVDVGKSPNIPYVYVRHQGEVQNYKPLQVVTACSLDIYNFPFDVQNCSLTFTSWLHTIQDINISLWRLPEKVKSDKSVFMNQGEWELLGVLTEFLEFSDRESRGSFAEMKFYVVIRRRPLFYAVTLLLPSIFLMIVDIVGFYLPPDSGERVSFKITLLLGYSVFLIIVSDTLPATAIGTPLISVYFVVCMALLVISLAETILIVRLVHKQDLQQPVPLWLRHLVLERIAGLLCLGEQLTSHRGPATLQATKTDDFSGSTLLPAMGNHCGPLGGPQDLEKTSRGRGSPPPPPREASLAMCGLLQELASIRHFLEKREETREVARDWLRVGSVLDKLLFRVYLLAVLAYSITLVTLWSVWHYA
To be noted: Ileum, filed as antagonist.

Structures are written as SMILES.

Sequence of CYP2D6 (P10635 whole entry): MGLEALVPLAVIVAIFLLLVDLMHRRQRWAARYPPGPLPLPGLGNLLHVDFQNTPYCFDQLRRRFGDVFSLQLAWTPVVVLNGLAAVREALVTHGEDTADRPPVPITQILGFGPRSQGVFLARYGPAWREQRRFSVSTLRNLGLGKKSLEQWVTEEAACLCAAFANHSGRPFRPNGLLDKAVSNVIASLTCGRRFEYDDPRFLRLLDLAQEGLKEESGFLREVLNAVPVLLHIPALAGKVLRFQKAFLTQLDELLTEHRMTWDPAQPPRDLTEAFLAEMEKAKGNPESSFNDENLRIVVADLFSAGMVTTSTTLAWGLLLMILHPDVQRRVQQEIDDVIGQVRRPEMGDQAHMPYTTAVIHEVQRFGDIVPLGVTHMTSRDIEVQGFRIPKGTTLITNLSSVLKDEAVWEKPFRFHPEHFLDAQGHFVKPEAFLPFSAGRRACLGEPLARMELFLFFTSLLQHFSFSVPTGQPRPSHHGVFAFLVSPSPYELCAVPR
Sequence of CYP2C9 (P11712 whole entry): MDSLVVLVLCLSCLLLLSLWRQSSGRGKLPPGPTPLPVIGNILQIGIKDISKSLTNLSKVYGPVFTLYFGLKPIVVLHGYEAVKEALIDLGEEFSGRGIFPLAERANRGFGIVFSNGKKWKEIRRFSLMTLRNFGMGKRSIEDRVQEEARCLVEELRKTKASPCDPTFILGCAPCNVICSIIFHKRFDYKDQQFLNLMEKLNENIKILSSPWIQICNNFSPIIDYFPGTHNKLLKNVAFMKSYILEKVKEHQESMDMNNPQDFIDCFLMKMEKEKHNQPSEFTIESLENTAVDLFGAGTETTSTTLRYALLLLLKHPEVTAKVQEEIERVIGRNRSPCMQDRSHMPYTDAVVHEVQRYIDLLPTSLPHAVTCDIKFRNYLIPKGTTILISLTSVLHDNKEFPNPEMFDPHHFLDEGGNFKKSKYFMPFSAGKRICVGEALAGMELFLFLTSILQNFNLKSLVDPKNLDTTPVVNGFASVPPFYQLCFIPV

Regarding `O=S(=O)(c1cccc(F)c1)n1ccc2c(N3CCNCC3)nc3ccccc3c21`, the inhibition at 10 µM in series [1] and in series [2] was under 25% each time.
`Cc1nccn1CC1CCc2c(c3ccccc3n2C)C1=O` (stereo not drawn) displayed a pD2 in series [3] of 6.43.

For the origin of these results see ChEMBL document CHEMBL4842371 (J Med Chem, 2021).
